# Article PMC10262780 (Nature structural & molecular biology, 2022)
# Square brackets hold non-standard residues; d marks the D form. Ends that are not written are not given here. * marks the point of attachment. FITC = O=C1OC2(c3ccc(O)cc3Oc3cc(O)ccc32)c2ccc(NC(=S)*)cc21; pS = N[C@@H](COP(=O)(O)O)C(=O)O
# T1: Rb (human Retinoblastoma protein AB domain) (Homo sapiens, UniProt P06400, DEL582-642)
# T1 sequence (P06400 with tags, fused parts or gaps DEL582-642): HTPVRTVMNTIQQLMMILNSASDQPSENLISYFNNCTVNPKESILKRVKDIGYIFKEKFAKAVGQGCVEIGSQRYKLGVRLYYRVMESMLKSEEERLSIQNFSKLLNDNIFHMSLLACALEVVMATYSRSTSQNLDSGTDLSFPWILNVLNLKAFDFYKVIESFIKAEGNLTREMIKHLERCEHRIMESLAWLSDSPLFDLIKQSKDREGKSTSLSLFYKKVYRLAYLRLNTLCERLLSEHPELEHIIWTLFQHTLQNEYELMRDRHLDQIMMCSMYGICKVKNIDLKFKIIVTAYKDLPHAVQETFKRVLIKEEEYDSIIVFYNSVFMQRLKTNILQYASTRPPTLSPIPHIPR
# T2: human Retinoblastoma protein AB domain with a stabilizing loop deletion (372-787Δ582-642) (human, UniProt P06400 372-787, Δ582–642)
# T2 sequence (looked up): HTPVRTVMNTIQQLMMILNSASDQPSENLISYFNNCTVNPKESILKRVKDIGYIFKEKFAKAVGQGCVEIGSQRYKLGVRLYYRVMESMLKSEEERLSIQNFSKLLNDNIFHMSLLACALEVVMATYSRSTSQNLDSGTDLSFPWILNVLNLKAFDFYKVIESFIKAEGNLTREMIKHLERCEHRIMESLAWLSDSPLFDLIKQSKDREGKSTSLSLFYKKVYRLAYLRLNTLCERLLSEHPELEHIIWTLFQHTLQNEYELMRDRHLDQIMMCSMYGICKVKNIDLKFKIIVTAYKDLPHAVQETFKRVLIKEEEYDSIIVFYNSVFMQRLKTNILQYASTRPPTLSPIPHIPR
# T3: Rb (human Retinoblastoma protein AB domain, 372–787Δ582–642) (Homo sapiens, UniProt P06400, DEL582-642)
# T3 sequence (P06400 with tags, fused parts or gaps DEL582-642): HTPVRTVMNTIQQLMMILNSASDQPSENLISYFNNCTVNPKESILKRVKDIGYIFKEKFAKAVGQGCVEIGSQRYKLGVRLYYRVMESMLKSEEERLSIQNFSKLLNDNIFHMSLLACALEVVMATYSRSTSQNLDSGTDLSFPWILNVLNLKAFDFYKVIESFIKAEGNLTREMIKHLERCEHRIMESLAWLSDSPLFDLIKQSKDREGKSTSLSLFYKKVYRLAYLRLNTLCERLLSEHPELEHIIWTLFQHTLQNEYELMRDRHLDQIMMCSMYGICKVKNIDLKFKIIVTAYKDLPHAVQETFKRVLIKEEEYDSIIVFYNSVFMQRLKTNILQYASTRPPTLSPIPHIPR
# Columns and labels:
# [1] = target: T1, Rb (human Retinoblastoma protein AB domain); assay: Isothermal titration calorimetry; type: binding; conditions: ITC
# How it was run: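 Human Rb AB domain (residues 372–787, loop 582–642 deleted), expressed in E. coli, in the cell at 5–30 µM. Peptide/protein titrant in the syringe at 50–300 µM. Cell and syringe samples co-dialysed 48 h at 4 °C in 20 mM sodium phosphate pH 7.0, 200 mM NaCl, 5 mM 2-mercaptoethanol, then degassed. Run at 20.0 °C unless stated, also 10–30 °C. 28 × 10-µl or 13 × 3-µl injections; enthalpy per mole of injectant fitted to a single-site model.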
# [2] = target: human Retinoblastoma protein AB domain with a stabilizing loop deletion (372-787Δ582-642) (human) (UniProt P06400); assay: fluorescence polarisation
# [3] = target: T2, human Retinoblastoma protein AB domain …; assay: fluorescence polarisation
# [4] = target: T1, Rb (human Retinoblastoma protein AB domain); assay: E2F competition; type: binding; conditions: MBP fusion protein, competition experiment
# [5] = target: T3, Rb (human Retinoblastoma protein AB domain, 372–787Δ582–642); assay: Fluorescence polarization direct titration of FITC-labelled constructs with Rb; type: binding
# [6] = target: T2, human Retinoblastoma protein AB domain …; assay: ITC
# DNA = conditions: Oct-1 binding to DNA; cited from earlier work
# [7] = target: T2, human Retinoblastoma protein AB domain …; assay: fluorescence polarisation; remark: listed apart in the source
# [8] = target: T2, human Retinoblastoma protein AB domain …; assay: fluorescence polarisation + ITC
# [9] = from direct titration KD values
molecule,measurement,setting,value
116-VPEVIDLTCHEAGFPP-131 [E1ALxCxE],thermodynamic origin of binding to Rb,"[1]; 20 mM Sodium Phosphate pH 7.0, 200 mM NaCl, 5mM 2-mercapto ethanol, 20 °C",enthalpically driven
"Hum-2–2x: tandem repeat of the Hum-2 (HAdV40) linker between the HAdV5 E1AE2F and E1A_(LxCxE) motifs, MBP fusion","KD/KD,E1AWT",[2],1.1
MBP-E1AWT (uncleaved MBP fusion of HAdV5 E1A 36-146) (domain or fragment) SHFEPPTLHELYDLDVTAPEDPNEEAVSQIFPDSVMLAVQEGIDLLTFPPAPGSPEPPHLSRQPEQPEQRALGPVSMPNLVPEVIDLTCHEAGFPPSDDEDEEGEEFVLDY,Kd,[3],75 ± 17 pM
"MBP-E1AWT: uncleaved MBP fusion protein of E1AWT (protein, left off: MBP, end not stated, kept) SHFEPPTLHELYDLDVTAPEDPNEEAVSQIFPDSVMLAVQEGIDLLTFPPAPGSPEPPHLSRQPEQPEQRALGPVSMPNLVPEVIDLTCHEAGFPPSDDEDEEGEEFVLDY",binding affinity compared with cleaved E1AWT,[4],same binding affinity as cleaved E1AWT
"E1AWT: adenovirus serotype 5 (HAdV5) Early 1A protein fragment (36–146), minimal Rb binding region (protein, left off: MBP, end not stated, cleaved) SHFEPPTLHELYDLDVTAPEDPNEEAVSQIFPDSVMLAVQEGIDLLTFPPAPGSPEPPHLSRQPEQPEQRALGPVSMPNLVPEVIDLTCHEAGFPPSDDEDEEGEEFVLDY",Ceff obtained from the affinities of the construct and the isolated motifs,"[5]; Ceff=(KD,E2F*KD,LxCxE)/KD",0.52 ± 0.09 mM
same,total ΔGBINDING,[5]; binding to Rb,-14.24 kcal/mol
same,affinity enhancement compared to E2F2,[5]; [9],40 fold
same,affinity enhancement compared to the individual E1A SLiMs,[5]; [9],4000 fold
SPSLDQDDYLWGLEAGEGISDLFD [Human E2F2 peptide (404-427)],binding result,[6],binds
"Oct-1: POU domain activator Oct-1 binding to DNA (protein, UniProt P14859 1-743, looked up) POU domain, class 2, …: MNNPSETSKPSMESGDGNTGTQTNGLDFQKQPVPVGGAISTAQAQAFLGHLHQVQLAGTSLQAAAQSLNVQSKSNEESGDSQQPSQPSQQPSVQAAIPQTQLMLAGGQITGLTLTPAQQQLLLQQAQAQAQLLAAAVQQHSASQQHSAAGATISASAATPMTQIPLSQPIQIAQDLQQLQQLQQQNLNLQQFVLVHPTTNLQPAQFIISQTPQGQQGLLQAQNLLTQLPQQSQANLLQSQPSITLTSQPATPTRTIAATPIQTLPQSQSTPKRIDTPSLEEPSDLEELEQFAKTFKQRRIKLGFTQGDVGLAMGKLYGNDFSQTTISRFEALNLSFKNMCKLKPLLEKWLNDAENLSSDSSLSSPSALNSPGIEGLSRRRKKRTSIETNIRVALEKSFLENQKPTSEEITMIADQLNMEKEVIRVWFCNRRQKEKRINPPSSGGTSSSPIKAIFPSPTSLVATTPSLVTSSAATTLTVSPVLPLTSAAVTNLSVTGTSDTTSNNTATVISTAPPASSAVTSPSLSPSPSASASTSEASSASETSTTQTTSTPLSSPLGTSQVMVTASGLQTAAAAALQGAAQLPANASLAAMAAAAGLNPSLMAPSQFAAGGALLSLNPGTLSGALSPALMSNSTLATIQALASGGSLPITSLDATGNLVFANAGGAPNIVTAPLFLNPQNLSLLTSNPVSLVSAAAASAGNSAPVASLHATSTSAESIQNSLFTVASASGAASTTTTASKAQ",Kd,DNA,71 pM
same,affinity enhancement by tethering,DNA,2100 fold
"FITC-labelled E1AΔE (domain or fragment, FITC (fluorescein 5-isothiocyanate) on the N-terminus) SHFEPPTAAAADLDVTAPEDPNEEAVSQIFPDSVMLAVQEGIDLLTFPPAPGSPEPPHLSRQPEQPEQRALGPVSMPNLVPEVIDLTCHEAGFPPSDDEDEEGEEFVLDY",binding result,[7],binds
"VPEVIDLTCHEAGFPP[pS]DDEDEEG [E1A_(LxCxE-ACP) peptide (HAdV5 E1A 116-139, phosphorylated at Ser132)]",fold increase in binding affinity over E1A_(LxCxE),[8],5 fold
"FITC-labelled E1AΔL (domain or fragment, FITC (fluorescein 5-isothiocyanate) on the N-terminus) SHFEPPTLHELYDLDVTAPEDPNEEAVSQIFPDSVMLAVQEGIDLLTFPPAPGSPEPPHLSRQPEQPEQRALGPVSMPNLVPEVIDAAAAAGFPPSDDEDEEGEEFVLDY",binding result,[7],binds
"E1AΔL: E1AWT variant with LxCxE motif mutated to poly-alanine (122-LTCHE-126Δ122-AAAA-125) (protein, left off: MBP, end not stated, cleaved) SHFEPPTLHELYDLDVTAPEDPNEEAVSQIFPDSVMLAVQEGIDLLTFPPAPGSPEPPHLSRQPEQPEQRALGPVSMPNLVPEVIDAAAAAGFPPSDDEDEEGEEFVLDY",heat behaviour of binding to Rb (exothermic/endothermic),"[1]; Rb in cell, peptide/protein as titrant",endothermic
{FITC}-VPEVIDLTCHEAGFPP [FITC-labelled E1A_(LxCxE) peptide (HAdV5 E1A 116-131)],binding result,[7],binds
